Test [1] can be described thus: inhibitors of TNFa-induced NFkB p65 translocation, primary screen, imaging, HUVEC, MLSMR starter and 10KST1 sets (AID 438;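 active = inhibition above 20% together with a positive visual image hit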;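 also: compound added about 3h40 before a 20 min TNFalpha stimulation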;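 as to inhibition: signal is the nuclear over cytoplasmic p65 intensity ratio per well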). The settings on record: HUVEC TNFa-induced p65 nuclear translocation; cell count: measured here: nuclei count (cytotoxicity indicator), at 2.08 µM; inhibition: at 2 µM, stronger effect = higher value, 0% TNFa-plus-vehicle, 100% no-TNFa wells.
The nature of test [2]: inhibitors of mutant huntingtin aggregation, primary screen, imaging, exon1htt(103Q)mCFP cells, high-content imaging (AID 483).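 Also: compound exposure lasted 3 days before fixation.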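 As to nuclei count: percent of the per-plate median nuclei count of sample wells.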 Particulars: exon1htt(103Q)mCFP cell line, aggregate imaging, at 2 µM; inhibition of aggregation: stronger effect = higher value; nuclei count: measured here: cell count, toxicity.
Test [3] can be described thus: inhibitors of E-selectin induction by TNFa, primary screen, imaging, HUVEC, immunofluorescence, MLSMR starter and 10KST1 sets (AID 487;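 active = visually confirmed hit in the image check and inhibition above 20%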;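 as to inhibition: signal is fraction of cell area covered by stained E-selectin grains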;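 as to nuclei count: 100% = median nuclei count of all wells on the same plate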). The settings on record: HUVEC TNFalpha-induced E-selectin immunofluorescence imaging, at 2 µM; inhibition: stronger effect = higher value; nuclei count: measured here: cell number, toxicity.
Test [4] concerns the target Voltage-gated potassium channel subunit beta-2 (Rattus norvegicus) (UniProt P62483). Kind of test: KvBeta enzyme negative modulators, primary screen, biochemical, NADPH fluorescence (AID 622;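 active = fluorescence slope higher than the sample average by over 3 SD, cut at about -0.22 in these data, passing the limit was not always enough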;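 also: slope of raw intensity against log time taken from 70 to 1610 s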). The settings on record: recombinant KvBeta, 4-cyanobenzaldehyde reduction, at 10 µM, stronger effect = higher value.
Test [5] shares this target. Kind of test: KvBeta positive modulators, primary screen, biochemical, NADPH fluorescence (AID 623;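 active = NADPH fluorescence slope more negative than the mean of all samples by about 3 SD, 99.7% confidence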;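 also: fluorescence intensity change per second fitted from 20 to 320 s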). Particulars: Recombinant KvBeta, NADPH fluorescence decrease slope, 10 min; at 10 µM; stronger effect = lower value.
Test [6] deals with Muscarinic acetylcholine receptor M4 (Homo sapiens) (UniProt P08173). As to the kind of experiment: compounds altering M4/GIRK thallium flux, either direction, primary screen, M4 allosteric agonist project, cell-based, HEK293 M4/GIRK, BTC-AM (AID 625;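 active = fluorescence slope after compound addition differing from the mean of all tested samples at 99.7% confidence, mostly higher but some lower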;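 also: thallium influx through GIRK channels coupled to M4 in HEK293 cells with BTC-AM dye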). Particulars: at 10 µM, actives lie on both sides. A digest of the protocol:
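Assay system: HEK293 cells with M4 receptor and GIRK channels / Controls: carbachol and DMSO controls / Schedule: 1 h dye loading, 2 min kinetic read / Technique: kinetic fluorescence with BTC-AM dye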

A short description of test [7]: inhibitors of Sendai virus-induced IRF3 signaling, primary screen, TLR/RLR signaling modifier project, cell-based, Sendai virus stimulus, luciferase, 10K MLSCN set (AID 602276;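 active = inhibition at or above 50% at 10 µM; inactive = inhibition below 50%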;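 also: firefly luciferase from ISG56 promoter only with Renilla not read in this screen; 0% = Sendai virus plus DMSO and 100% = medium plus DMSO without virus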). The settings on record: HEK293 RL24 IRF3 luciferase reporter, at 10 µM, stronger effect = higher value. In general terms: A reporter such as luciferase makes a cellular process visible.
The nature of test [8]: inhibitors of poly I:C-induced TLR3 signaling, primary screen, cell-based, poly I:C stimulus, luciferase, 10K MLSCN set (AID 602277;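 active = inhibition of the reporter signal at or above 50%; inactive = inhibition below 50%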). The settings on record: HEK293-TLR3 RL24 IRF3 luciferase reporter, at 10 µM, stronger effect = higher value.

The term inhibition denotes the drop in the measured response relative to a control, in per cent.

Activity calls are given as the source filed them.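 The calls were made as follows, unless noted: active = visual image review flags a hit and inhibition of aggregation exceeds 20%; inconclusive = visual hit but inhibition at or below 20%; inactive = no hit on visual image review.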

Chain of Muscarinic acetylcholine receptor M4 (Homo sapiens) (P08173 whole entry, looked up): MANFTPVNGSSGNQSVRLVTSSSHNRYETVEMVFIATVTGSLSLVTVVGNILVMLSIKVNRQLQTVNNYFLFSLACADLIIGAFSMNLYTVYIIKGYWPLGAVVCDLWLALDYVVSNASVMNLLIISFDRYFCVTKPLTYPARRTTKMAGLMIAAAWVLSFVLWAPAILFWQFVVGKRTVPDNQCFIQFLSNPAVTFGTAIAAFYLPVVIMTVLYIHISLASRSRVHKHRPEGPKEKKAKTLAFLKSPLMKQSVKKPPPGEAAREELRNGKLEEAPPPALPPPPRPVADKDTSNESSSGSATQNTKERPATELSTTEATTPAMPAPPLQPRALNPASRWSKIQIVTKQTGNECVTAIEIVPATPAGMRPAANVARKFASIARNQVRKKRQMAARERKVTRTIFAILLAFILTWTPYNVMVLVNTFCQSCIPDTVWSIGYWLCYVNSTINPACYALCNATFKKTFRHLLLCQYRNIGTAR
Chain of Voltage-gated potassium channel subunit beta-2 (Rattus norvegicus) (P62483 whole entry, looked up): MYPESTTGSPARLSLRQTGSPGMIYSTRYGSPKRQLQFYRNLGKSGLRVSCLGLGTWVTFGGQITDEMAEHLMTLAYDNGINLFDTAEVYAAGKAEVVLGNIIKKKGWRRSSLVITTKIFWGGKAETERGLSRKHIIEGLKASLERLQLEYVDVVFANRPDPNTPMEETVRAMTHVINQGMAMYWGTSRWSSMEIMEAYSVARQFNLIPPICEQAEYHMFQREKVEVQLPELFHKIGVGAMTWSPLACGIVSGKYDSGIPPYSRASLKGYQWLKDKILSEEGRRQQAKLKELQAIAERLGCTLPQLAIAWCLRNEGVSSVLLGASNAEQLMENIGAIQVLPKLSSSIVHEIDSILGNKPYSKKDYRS

As for `O=C(O)c1ccc(-n2nc(C(F)(F)F)c3c2-c2ccoc2CC3)cc1`, the cell count in test [1] was 609. Besides, the inhibition in test [1] was -5.9% (inactive); in test [3], -24.4% (inactive); in test [7], 3.92% (inactive); in test [8], -5.27% (inactive). Further, the inhibition of aggregation in test [2] is 5.8% (inactive). In addition, the results for the nuclei count in test [2] and in test [3] were 96.1% and 90.9%, respectively. Further, the fluorescence slope is -0.492 (inactive) in test [4] and 0.00488 (inactive) in test [6]. Further, the NADPH fluorescence slope in test [5] is 2.6e-05 (inactive).
For the molecule `Cc1onc(-c2ccccc2Cl)c1C(=O)Nc1cccc(-c2cn3cccnc3n2)c1`, the cell count in test [1] worked out at 369. The inhibition is -10.3% (inactive) in test [1], -4% (inactive) in test [3], 7.13% (inactive) in test [7] and 1.48% (inactive) in test [8]. Also, in test [2], the inhibition of aggregation was 7.8% (inactive). The nuclei count in test [2] was found to be 100%; in test [3], 109%. In addition, the fluorescence slope in test [4] was -0.0447 (inactive); in test [6], 0.00573 (inactive). Besides, the NADPH fluorescence slope in test [5] is -9.5e-06 (inactive).
With `O=c1[nH]c(SCc2cc(=O)n3ccccc3n2)nc2c1CCC2`, in test [1], the cell count was 681. For the same molecule, the inhibition in test [1] was -8.4% (inactive); in test [3], -123% (inactive); in test [7] it was 16.7% (inactive); in test [8], 20.7% (inactive). The inhibition of aggregation in test [2] was -47.8% (inactive). The nuclei count in test [2] was 87.5%; in test [3], 106%. The figures for the fluorescence slope in test [4] and in test [6] were -0.381 (inactive) and 0.00602 (inactive), respectively. In test [5], the NADPH fluorescence slope is 2.3e-05 (inactive).
For the molecule `CCCC1CCC(C(=O)Nn2c(C)nc3ccccc3c2=O)CC1` (centres undefined), the cell count in test [1] stood at 340. In addition, the inhibition in test [1] is 0% (inactive); in test [3] it was 11.4% (inactive); in test [7] it was 15.6% (inactive); in test [8], 18.5% (inactive). The inhibition of aggregation in test [2] was -13.5% (inactive). Moreover, the nuclei count in test [2] worked out at 73.2%; in test [3], 79%. The fluorescence slope in test [4] was -0.472 (inactive); in test [6], 0.00445 (inactive). Moreover, the NADPH fluorescence slope in test [5] is -2.4e-05 (inactive).
`O=C(CSc1nc(-c2ccco2)cc(C(F)(F)F)n1)N1CCCc2ccccc21`: the cell count in test [1] amounted to 700. Also, the inhibition in test [1] was 0% (inactive); in test [3], -20.9% (inactive); in test [7], 19% (inactive); in test [8], 13.4% (inactive). In test [2], the inhibition of aggregation was 3.1% (inactive). Besides, the nuclei count in test [2] was found to be 104%; in test [3], 114%. Moreover, the figures for the fluorescence slope in test [4] and in test [6] were -0.585 (inactive) and 0.00488 (inactive), respectively. In test [5], the NADPH fluorescence slope was -2.5e-05 (inactive).
With `CCN(CC)C(=O)c1sc(NC(=O)c2ccco2)c(C#N)c1C`, in test [1], the cell count amounted to 752. Further, the inhibition in test [1] was -1.3% (inactive); in test [3], 1.3% (inactive); in test [7], 11.4% (inactive); in test [8] it was 13.3% (inactive). Also, the inhibition of aggregation in test [2] is -26% (inactive). In addition, the nuclei count in test [2] turned out to be 118%; in test [3], 117%. Moreover, the fluorescence slope in test [4] was -0.586 (inactive); in test [6], 0.00573 (inactive). Besides, the NADPH fluorescence slope in test [5] was 1.3e-05 (inactive).
As to `C=CS(=O)(=O)c1ccc(Oc2ccc(S(=O)(=O)C=C)cc2)cc1`, in test [1], the cell count is 378. Besides, the inhibition in test [1] is 70.2% (active); in test [3], 104% (active); in test [7] it was 14.1% (inactive); in test [8], 98.2% (active). Moreover, the inhibition of aggregation in test [2] is -3.2% (inactive). In addition, the nuclei count in test [2] stood at 80.8%; in test [3], 121%. Further, the results for the fluorescence slope in test [4] and in test [6] were -0.5 (inactive) and 0.00487 (inactive), respectively. The NADPH fluorescence slope in test [5] is -2.6e-05 (inactive).
For the molecule `COc1ccc(-n2nc(C(=O)Nc3ccc4c(c3)OCO4)c3c4ccccc4n(C)c3c2=O)cc1`, the cell count in test [1] is 218. Moreover, the inhibition is 4.3% (inactive) in test [1], -66% (inactive) in test [3], 10.3% (inactive) in test [7] and 24.3% (inactive) in test [8]. For the same molecule, in test [2], the inhibition of aggregation was -21.9% (inactive). For the same molecule, the nuclei count in test [2] was determined as 47.3%; in test [3], 97.1%. Further, the fluorescence slope in test [4] is -0.566 (inactive); in test [6], 0.0112 (active). Also, the NADPH fluorescence slope in test [5] is 4e-06 (inactive).
With `O=C(Cn1cccc1C(=O)c1ccccc1)NCCN1CCOCC1`, the cell count in test [1] was 505. The inhibition in test [1] was 12.5% (inactive); in test [3] it was 25% (inactive); in test [7], 0.991% (inactive); in test [8], 12.8% (inactive). In test [2], the inhibition of aggregation was -9.1% (inactive). Further, the nuclei count in test [2] was determined as 114%; in test [3], 98.8%. Also, the fluorescence slope in test [4] is -0.583 (inactive); in test [6], 0.00604 (inactive). For the same molecule, the NADPH fluorescence slope in test [5] is -1.2e-05 (inactive).
`CCC(=O)OC1(C#CCOc2ccc(OC)cc2)CCN(C)CC1`: in test [1], the cell count stood at 393. Besides, the inhibition was -6.5% (inactive) in test [1], -43.3% (inactive) in test [3], 17.8% (inactive) in test [7] and 16% (inactive) in test [8]. In test [2], the inhibition of aggregation is -20.2% (inactive). Further, the nuclei count in test [2] was 113%; in test [3], 142%. The fluorescence slope is -0.61 (inactive) in test [4] and 0.00292 (inactive) in test [6]. The NADPH fluorescence slope in test [5] is -2.5e-05 (inactive).
Regarding `CC(=O)N1C(=O)C2(C(C#N)=C(N)Oc3cc(C)oc(=O)c32)c2ccccc21` (centres undefined), in test [1], the cell count was determined as 438. For the same molecule, the inhibition in test [1] is 3.8% (inactive); in test [3], -54.5% (inactive); in test [7], -9.7% (inactive); in test [8] it was -6.69% (inactive). Also, the inhibition of aggregation in test [2] was -2.1% (inactive). The figures for the nuclei count in test [2] and in test [3] were 108% and 110%, respectively. Further, the fluorescence slope in test [4] is -0.511 (inactive); in test [6] it was 0.00547 (inactive). Also, the NADPH fluorescence slope in test [5] is -0.00027 (inactive).
`CCCc1cc(-c2n[nH]c(C)c2-c2ccc(C(=O)OCC)o2)c(O)cc1O`: in test [1], the cell count is 651. The inhibition was 2% (inactive) in test [1], -35.2% (inactive) in test [3], 12.8% (inactive) in test [7] and 17.9% (inactive) in test [8]. Further, in test [2], the inhibition of aggregation was -2.2% (inactive). For the same molecule, the nuclei count in test [2] was 88.5%; in test [3] it was 113%. Further, the fluorescence slope in test [4] was -0.571 (inactive); in test [6], 0.00514 (inactive). Besides, the NADPH fluorescence slope in test [5] was -2e-05 (inactive).
Regarding `CCSC1(SCC)N=C(N)C2(C#N)C(c3ccccc3)NC(C)=C(C)C12C#N` (centres undefined), the cell count in test [1] amounted to 422. For the same molecule, the inhibition in test [1] was 2% (inactive); in test [3] it was -15.4% (inactive); in test [7] it was 7.48% (inactive); in test [8], 17.3% (inactive). The inhibition of aggregation in test [2] is 13.7% (inactive). Also, the nuclei count turned out to be 108% in test [2] and 120% in test [3]. Also, the fluorescence slope in test [4] is -0.401 (inactive); in test [6], 0.00608 (inactive). In test [5], the NADPH fluorescence slope was -1.2e-05 (inactive).
Turning to `CCN(CCO)C1CC(=O)N(c2ccccc2C)C1=O` (centres undefined), the cell count in test [1] worked out at 486. In addition, the inhibition was 7.7% (inactive) in test [1], -126% (inactive) in test [3], 4.48% (inactive) in test [7] and 13% (inactive) in test [8]. Also, the inhibition of aggregation in test [2] is 12.4% (inactive). For the same molecule, the nuclei count worked out at 104% in test [2] and 145% in test [3]. In addition, the fluorescence slope in test [4] was -0.321 (inactive); in test [6], 0.00663 (inactive). Further, the NADPH fluorescence slope in test [5] was -3.6e-05 (inactive).

(Values after PubChem BioAssay.)
